# Screens (PubChem BioAssay)
# T cruzi inh: T. cruzi replication inhibition | 1.4% of 300,000 active | T. cruzi beta-gal in NIH3T3, luminescence, 90 h | inhibition, % (concentration not given with the values);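 active = mean inhibition across valid replicates above about 55%, limit read from the data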;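 also: signal also drops with host cell toxicity which is not excluded here; 0% = plate median of DMSO wells and 100% = zero luminescence signal; higher percent means less beta-gal luminescence so fewer parasites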
#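 System – NIH/3T3 host cells with β-galactosidase reporter T. cruzi · Doses – single 50 nL compound addition per well in DMSO · Reagent – 5000 T. cruzi trypomastigotes/well · Medium – Low-serum DMEM with 2% FBS · Timing – ≥90 h infection period, 3 h prior cell attachment · Evaluation – parasite load inhibition, % · Technique – GalScreen luminescence, 60 min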
# Beta cell apopt: beta cell apoptosis inhibition; INS-1E cytokine-induced death, ATP luminescence, 48 h; percent of positive-control rescue, neutral wells zero; protection from apoptosis, % (test concentration not listed); 0.8% of 300,000 active; AID 435005;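 active = Every replicate reaches about 75%, or at least half do and their mean reaches it too, limit read from the data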;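 also: 0% = cytokine-treated negative control wells and 100% = positive control rescue; higher means more ATP so stronger rescue from cytokine killing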
# CSC inhib: cancer stem cell inhibition | cancer stem cell-like cells viability, luminescence | inhibition, % at 7.5 µM | 1.1% of 300,000 active | AID 2717; in the data active = inhibition above about 75%; tested in HMLE shEcad cells
# Mdm2-MdmX inh: human Mdm2/MdmX binding inhibition; SaOS-2 split-luciferase Mdm2/MdmX complementation, luminescence; inhibition, % at 8 µM; 3% of 330,000 active; AID 485346;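 active = inhibition of at least 50% at 8 µM in the primary screen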
# Target sequence (O15151 whole entry, looked up): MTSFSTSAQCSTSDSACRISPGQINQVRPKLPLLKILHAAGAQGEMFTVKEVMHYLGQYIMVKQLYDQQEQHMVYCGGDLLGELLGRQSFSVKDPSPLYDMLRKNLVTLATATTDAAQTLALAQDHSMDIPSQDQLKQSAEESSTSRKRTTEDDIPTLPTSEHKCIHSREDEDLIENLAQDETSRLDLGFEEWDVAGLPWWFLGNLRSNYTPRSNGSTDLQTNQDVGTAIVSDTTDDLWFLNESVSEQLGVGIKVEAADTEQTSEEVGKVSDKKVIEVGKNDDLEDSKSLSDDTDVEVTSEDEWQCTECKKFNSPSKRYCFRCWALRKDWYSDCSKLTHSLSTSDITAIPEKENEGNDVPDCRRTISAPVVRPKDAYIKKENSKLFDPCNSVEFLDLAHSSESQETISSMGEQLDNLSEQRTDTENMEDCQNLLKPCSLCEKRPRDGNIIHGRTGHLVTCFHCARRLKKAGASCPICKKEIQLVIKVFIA
# Target sequence (Q00987 whole entry, looked up): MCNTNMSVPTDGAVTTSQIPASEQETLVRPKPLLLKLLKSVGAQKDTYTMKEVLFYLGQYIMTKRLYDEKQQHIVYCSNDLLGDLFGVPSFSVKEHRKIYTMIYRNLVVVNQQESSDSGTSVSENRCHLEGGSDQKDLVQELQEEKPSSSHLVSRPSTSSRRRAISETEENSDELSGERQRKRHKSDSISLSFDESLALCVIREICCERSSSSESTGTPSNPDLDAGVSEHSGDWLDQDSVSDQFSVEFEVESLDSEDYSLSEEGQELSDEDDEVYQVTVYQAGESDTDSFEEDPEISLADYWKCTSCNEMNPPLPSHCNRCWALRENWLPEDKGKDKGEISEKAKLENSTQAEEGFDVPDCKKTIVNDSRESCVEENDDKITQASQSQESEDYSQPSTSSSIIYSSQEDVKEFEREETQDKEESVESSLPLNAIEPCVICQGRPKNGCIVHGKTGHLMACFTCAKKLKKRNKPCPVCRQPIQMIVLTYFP
# Lmaj promast: Leishmania major promastigote growth inhibition; AID 1063; inhibition, % at 10 µM; Leishmania major promastigotes, resazurin fluorescence viability; 9% of 200,000 active; in the data active = inhibition above about 50%;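 also: promastigotes grown with compound for 44 hours at 28 °C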
# SKKanGAS inh: SKKanGAS growth inhibition. S. pyogenes SKKanGAS, kanamycin growth, BacTiter-Glo, 6 h. inhibition, % at 7.5 µM. 1.3% of 300,000 active. AID 1662;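 active = mean replicate score, as percent of positive control median, at least 50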;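 also: strain carries kanamycin resistance gene driven by streptokinase promoter and grows in 40 µg/ml kanamycin; loss of luminescence reflects streptokinase promoter inhibition or plain growth inhibition; 0% = median of DMSO wells and 100% = positive control at its reference dose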
# Mdm2-MdmX conf: confirmation of human Mdm2/MdmX interaction inhibitors. shares compounds with Mdm2-MdmX inh. Mdm2-MdmX binding, luminescent assay. inhibition, % at 8 µM. 55% of 10,000 active. AID 489028; in the data active = inhibition above about 40%
# Full FLuc ctr: inhibits full-length luciferase, flagging false Mdm2/MdmX hits; shares compounds with Mdm2-MdmX inh; 77% of 6,200 active; AID 504607; inhibition, % at 8 µM; SaOS-2 full-length luciferase counterscreen, luminescence;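 active = mean inhibition at 8 µM reaching about 37%, which flags the compound as non-specific, limit read from the data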;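 also: p53-null SaOS-2 cells with luciferase driven by a doxycycline-inducible promoter; compound on cells about two nights before reading with doxycycline added after day one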
# * marks the source's active call; other numbers are inactive results; / = not tested or not shown. Hits are enriched below; roughly 9.4% of the tested compounds scored in any of these assays.
SMILES,T cruzi inh,Beta cell apopt,CSC inhib,Mdm2-MdmX inh,Lmaj promast,SKKanGAS inh,Mdm2-MdmX conf,Full FLuc ctr
Cc1ccc2cc(C#N)c(SCc3nnc(-c4ccccc4[N+](=O)[O-])o3)nc2c1,0,10,12,87*,33,5,79*,72*
CCOc1ccc(C(=O)Nc2cccc(-c3nc4cccnc4o3)c2)cc1Cl,5,-2,16,56*,26,7,54*,42*
CC(=O)NS(=O)(=O)c1ccc(NC(=O)/C=C/c2cn(-c3ccccc3)nc2-c2ccccc2)cc1,-15,-1,1,14,-5,39,/,/
CCCN1CCN(CCCNC(=O)c2cc3c(s2)-c2c(C)cccc2OC3)CC1,22,46,14,62*,/,-6,25,/
OCCNC(=S)Nc1cccc(Cl)c1Cl,-16,-3,-3,-10,/,1,/,/
COc1cc(C(=O)N/N=C(\C)c2ccccn2)cc(OC)c1OC,16,83*,64,77*,/,-8,25,/
O=C(NNS(=O)(=O)c1ccccc1)C1CCCCC1,-2,/,-7,18,/,-2,/,/
COc1ccccc1C1c2ccc3ccccc3c2Oc2ncn(CCN(C)C)c(=N)c21 (centres undefined),18,45,85*,100*,/,5,85*,38*
CC(C)(CNc1ccc([N+](=O)[O-])cc1Cl)N1CCOCC1,-3,-2,10,20,/,1,/,/
CNCC(O)c1ccc(OC(=O)C(C)(C)C)c(OC(=O)C(C)(C)C)c1 (centres undefined),/,-6,-6,-15,/,/,/,/
O=c1oc2ccccc2nc1/C=C(\O)c1ccc(Br)cc1,-20,-4,-4,14,/,-8,/,/
Nc1ccc(C(=O)OCc2nc3c(ccc4ccccc43)[nH]2)cc1,0,4,12,-51,0,-6,/,/
O=C(/C=C/c1cccc(Cl)c1)c1nc2ccccc2[nH]1,-10,-3,84*,92*,100*,17,4,/
CCN(CC(=O)NCc1ccc(Cl)cc1)C(=O)CNS(=O)(=O)c1ccc(NC(C)=O)cc1,-18,-2,-4,16,/,-2,/,/
Cn1c(=O)oc2cc(S(=O)(=O)N3CCC(C(=O)NCCc4ccccc4)CC3)ccc21,1,-2,12,5,/,-5,/,/
c1cncc(C(c2nnnn2C2CCCC2)N2CCCC2)c1 (centres undefined),10,0,-11,21,7,3,/,/
Cc1nn(-c2ccccc2)c2nc(N)c(C#N)c(-c3ccc(O)c(O)c3)c12,42,-1,44,55*,/,15,23,/
COCCn1c(C)cc(C(=O)COC(=O)c2cccc(O)c2)c1C,-10,2,-9,74*,/,5,85*,71*
CCOc1ccc(C2Nc3ccc4ccccc4c3-c3c2c(=O)oc2ccccc32)cc1 (centres undefined),66*,48,28,68*,56*,17,7,/
COc1ccc(/C=C(/NC(=O)c2ccccc2)c2nc3ccccc3[nH]2)cc1OC,3,10,-7,6,1,1,/,/
O=C(CCl)N(Cc1cc(=O)[nH]c2ccccc12)c1ccccc1,10,-17,45,100*,/,0,100*,53*
CCOc1ccc(/C(C)=N\NC(=O)Cc2ccccc2)cc1,-3,2,-4,-5,/,2,/,/
CN(C(=O)C1CCC(=O)N(C2CC2)C1)C1CCCCC1 (centres undefined),6,-5,6,-4,/,-1,/,/
COc1cccc(NC(=O)CN2C(=O)NC3(CCCc4ccccc43)C2=O)c1 (centres undefined),/,/,/,11,/,/,/,/
Cc1nn(-c2ccccc2)c2c1C(c1ccc(O)c(O)c1)N1C(=N2)C(Nc2ccccc2)=Nc2ccccc21 (centres undefined),51,15,90*,83*,90*,88*,45*,40*
SMILES,T cruzi inh,Beta cell apopt,CSC inhib,Mdm2-MdmX inh,Lmaj promast,SKKanGAS inh,Mdm2-MdmX conf,Full FLuc ctr
Cc1ccc(NC(=O)Cn2ncc(Cl)c(Cl)c2=O)cc1S(=O)(=O)N1CCCCC1,/,-1,/,100*,/,/,85*,54*
CC(=O)N1c2c(cc(Br)cc2S(=O)(=O)NCc2ccc(C)cc2)CC1C (centres undefined),0,-2,-3,23,/,13,/,/
CCOC(=O)C(=Cc1ccc(OCc2ccc([N+](=O)[O-])cc2)c(OC)c1)C(=O)OCC,-23,6,116*,99*,19,-1,34,/
CC1=C([N+](=O)[O-])C(c2ccccc2)C2=C(N1)c1ccccc1C2=O (centres undefined),12,16,52,56*,20,-1,63*,79*
COC(=O)c1cnn(-c2ccc(F)cc2F)c1/C=N/NC(N)=S,1,-5,-14,7,/,2,/,/
O=C(Nc1cccc(Cl)c1)Nc1nnc(CSCCOc2ccc(Cl)cc2)s1,38,139*,31,99*,9,22,90*,23
O=C(c1cc(-c2ccccc2Cl)nc2ccccc12)N1CCC1,31,-5,-8,8,/,18,/,/
COc1ccc(-c2sc3ccccc3c2-c2ccc(OCCN3CCCCC3)cc2)cc1,/,103*,139*,88*,/,/,20,/
Cn1c(=O)cc(OCCCC(=O)NCc2ccc(F)cc2Cl)c2ccccc21,0,-2,-7,57*,7,-6,20,/
O=C(/C=C/C=C/c1ccccc1)c1ccco1,8,5,60,12,/,6,/,/
N/C(=N\OC(=O)c1cccc(Cn2cc(C(F)(F)F)ccc2=O)c1)c1ccc(Cl)cc1,3,113*,4,76*,/,0,47*,83*
COc1ccc(N(C(=O)CNC(=O)c2cccs2)C(C(=O)NCC2CCCO2)c2ccccc2)c(OC)c1 (centres undefined),-10,0,-1,21,/,-2,/,/
COc1ccc(CN(C(=O)CSc2nnc(-c3c[nH]c4ccccc34)o2)c2ccc(F)cc2)cc1OC,51,-17,66,66*,32,22,74*,70*
O=C(CCl)Nc1ccc(-c2ccccc2)cc1,61*,-24,5,96*,79*,6,99*,50*
O=[N+]([O-])c1ccc(-c2nc(C(Cl)Cl)c3ccccc3n2)cc1,31,94*,97*,99*,/,-2,100*,51*
CC(=O)Nc1ccc(S(=O)(=O)NCCC(=O)OCc2csc(CC(=O)Nc3ccccc3C)n2)cc1,-9,/,-15,51*,/,-5,1,/
Cc1ccccc1/C(N)=N/OC(=O)c1ccc(F)cc1,12,/,-12,65*,15,10,-3,/
